Converted amounts (≈) assume the structure as drawn.
Columns and labels:
Type in all cases: functional
Staphylococcus aureus = test: Antibacterial activity against Staphylococcus aureus after 18 to 22 hrs by broth microdilution method
Method in brief: (§1)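 Broth microdilution per NCCLS in Mueller-Hinton II broth; isolates subcultured for purity. Compounds dissolved in DMSO, serial dilutions 256 to 0.5 µg/mL; inoculum 10^5/mL. Controls: organism without compound, medium only. Incubation 18 to 22 h at 35 °C. MIC is the lowest concentration giving complete growth inhibition, read by unaided eye.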

Staphylococcus warneri = test: Antibacterial activity against Staphylococcus warneri after 18 to 22 hrs by broth microdilution method; method in brief: as §1
Enterococcus faecalis = test: Antibacterial activity against […] faecalis after 18 to 22 hrs by broth microdilution method; method in brief: as §1
[1] = tested on: Staphylococcus haemolyticus; test: Antibacterial activity against Staphylococcus haemolyticus after 18 to 22 hrs by broth microdilution method; method in brief: as §1
Escherichia coli = test: Antibacterial activity against Escherichia coli at after 18 to 22 hrs by broth microdilution method; method in brief: as §1
Proteus mirabilis = test: Antibacterial activity against Proteus mirabilis after 18 to 22 hrs by broth microdilution method; method in brief: as §1
Enterobacter sp. = test: Antibacterial activity against Enterobacter sp. after 18 to 22 hrs by broth microdilution method; method in brief: as §1
Klebsiella oxytoca = test: Antibacterial activity against Klebsiella oxytoca after 18 to 22 hrs by broth microdilution method; method in brief: as §1
Candida albicans = test: Antifungal activity against Candida albicans clinical isolate after 24 hrs by sabouraud dextrose broth based microdilution method
Method in brief: (§2)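 Clinical isolates identified by conventional methods and subcultured for purity. Broth microdilution per NCCLS in Sabouraud dextrose broth; compounds dissolved in DMSO and serially diluted; inoculum 10^3/mL. Controls: fungi without compound, medium only. Incubated 24 h at 37 °C. MIC is the lowest concentration with complete growth inhibition by unaided eye. Values are geometric means over isolates per species.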

Nakaseomyces glabratus = test: Antifungal activity against Candida glabrata clinical isolate after 24 hrs by sabouraud dextrose broth based microdilution method; method in brief: as §2
Candida tropicalis = test: Antifungal activity against Candida tropicalis clinical isolate after 24 hrs by sabouraud dextrose broth based microdilution method; method in brief: as §2
Pichia kudriavzevii = test: Antifungal activity against Candida krusei clinical isolate after 24 hrs by sabouraud dextrose broth based microdilution method; method in brief: as §2
Candida parapsilosis = test: Antifungal activity against Candida parapsilosis clinical isolate after 24 hrs by sabouraud dextrose broth based microdilution method; details: Lodderomyces parapsilosis; method in brief: as §2
[Candida] sake = Antifungal activity against Candida sake clinical isolate after 24 hrs by sabouraud dextrose broth based microdilution method; details: Fermentozyma sake; method in brief: as §2

Compound	MIC (Staphylococcus aureus) [µg/mL]	MIC (Staphylococcus warneri) [µg/mL]	MIC (Enterococcus faecalis) [µg/mL]	MIC [1] [µg/mL]	MIC (Escherichia coli) [µg/mL]	MIC (Proteus mirabilis) [µg/mL]	MIC (Enterobacter sp.) [µg/mL]	MIC (Klebsiella oxytoca) [µg/mL]	MIC (Candida albicans) [µg/mL]	MIC (Nakaseomyces glabratus) [µg/mL]	MIC (Candida tropicalis) [µg/mL]	MIC (Pichia kudriavzevii) [µg/mL]	MIC (Candida parapsilosis) [µg/mL]	MIC ([Candida] sake) [µg/mL]
CCC/C(C)=N/N=C1\SCC(=O)N1CN1C(=O)c2ccccc2C1=O	> 256	> 256	> 256	> 256	> 256	> 256	> 256	> 256	2 (≈ 5.58 µM)	2 (≈ 5.58 µM)	4 (≈ 11.2 µM)	2 (≈ 5.58 µM)	2 (≈ 5.58 µM)	4 (≈ 11.2 µM)
O=C1CS/C(=N\N=C\c2cccnc2)N1Cc1cccc2ccccc12	> 256	> 256	> 256	> 256	> 256	> 256	> 256	> 256	4 (≈ 11.1 µM)	8 (≈ 22.2 µM)	8 (≈ 22.2 µM)	32 (≈ 88.8 µM)	32 (≈ 88.8 µM)	32 (≈ 88.8 µM)
O=C1CS/C(=N\N=C\c2ccco2)N1Cc1cccc2ccccc12	> 256	> 256	> 256	> 256	> 256	> 256	> 256	> 256	16 (≈ 45.8 µM)	8 (≈ 22.9 µM)	8 (≈ 22.9 µM)	16 (≈ 45.8 µM)	16 (≈ 45.8 µM)	2 (≈ 5.72 µM)
C=CCC/C(C)=N/N=C1\SCC(=O)N1CN1C(=O)c2ccccc2C1=O	> 256	> 256	> 256	> 256	> 256	> 256	> 256	> 256	4 (≈ 10.8 µM)	32 (≈ 86.4 µM)	4 (≈ 10.8 µM)	32 (≈ 86.4 µM)	128 (≈ 346 µM)	8 (≈ 21.6 µM)
C/C(=N\N=C1/SCC(=O)N1Cc1cccc2ccccc12)c1ccccn1	> 256	> 256	> 256	> 256	> 256	> 256	> 256	> 256	2 (≈ 5.34 µM)	2 (≈ 5.34 µM)	2 (≈ 5.34 µM)	2 (≈ 5.34 µM)	2 (≈ 5.34 µM)	2 (≈ 5.34 µM)
O=C1CS/C(=N\N=C\c2cccc3ccccc23)N1Cc1cccc2ccccc12	> 256	> 256	> 256	> 256	> 256	> 256	> 256	> 256	256 (≈ 625 µM)	64 (≈ 156 µM)	32 (≈ 78.1 µM)	8 (≈ 19.5 µM)	8 (≈ 19.5 µM)	8 (≈ 19.5 µM)
O=C1CS/C(=N\N=C\c2ccc3c(c2)OCO3)N1Cc1cccc2ccccc12	> 256	> 256	> 256	> 256	> 256	> 256	> 256	> 256	8 (≈ 19.8 µM)	4 (≈ 9.91 µM)	16 (≈ 39.7 µM)	8 (≈ 19.8 µM)	16 (≈ 39.7 µM)	8 (≈ 19.8 µM)
O=C1CS/C(=N\N=C2CCCCCCC2)N1Cc1cccc2ccccc12	> 256	> 256	> 256	> 256	> 256	> 256	> 256	> 256	4 (≈ 10.5 µM)	32 (≈ 84.3 µM)	8 (≈ 21.1 µM)	4 (≈ 10.5 µM)	4 (≈ 10.5 µM)	4 (≈ 10.5 µM)
C/C(=N\N=C1/SCC(=O)N1Cc1cccc2ccccc12)c1cccs1	> 256	> 256	> 256	> 256	> 256	> 256	> 256	> 256	2 (≈ 5.27 µM)	8 (≈ 21.1 µM)	2 (≈ 5.27 µM)	16 (≈ 42.2 µM)	16 (≈ 42.2 µM)	2 (≈ 5.27 µM)
C/C(=N\N=C1/SCC(=O)N1Cc1cccc2ccccc12)C1CCCCC1	> 256	> 256	> 256	> 256	> 256	> 256	> 256	> 256	8 (≈ 21.1 µM)	8 (≈ 21.1 µM)	256 (≈ 675 µM)	2 (≈ 5.27 µM)	16 (≈ 42.2 µM)	16 (≈ 42.2 µM)
CCC(CC)=N/N=C1\SCC(=O)N1CN1C(=O)c2ccccc2C1=O	> 256	> 256	> 256	> 256	> 256	> 256	> 256	> 256	2 (≈ 5.58 µM)	8 (≈ 22.3 µM)	8 (≈ 22.3 µM)	8 (≈ 22.3 µM)	8 (≈ 22.3 µM)	8 (≈ 22.3 µM)
CC(C)=N/N=C1\SCC(=O)N1Cc1cccc2ccccc12	> 256	> 256	> 256	> 256	> 256	> 256	> 256	> 256	4 (≈ 12.8 µM)	4 (≈ 12.8 µM)	2 (≈ 6.42 µM)	2 (≈ 6.42 µM)	2 (≈ 6.42 µM)	2 (≈ 6.42 µM)
CCCCC/C(C)=N/N=C1\SCC(=O)N1CN1C(=O)c2ccccc2C1=O	> 256	> 256	> 256	> 256	> 256	> 256	> 256	> 256	4 (≈ 10.3 µM)	8 (≈ 20.7 µM)	128 (≈ 331 µM)	2 (≈ 5.17 µM)	2 (≈ 5.17 µM)	2 (≈ 5.17 µM)
CC/C(C)=N/N=C1\SCC(=O)N1CN1C(=O)c2ccccc2C1=O	> 256	> 256	> 256	> 256	> 256	> 256	> 256	> 256	2 (≈ 5.81 µM)	2 (≈ 5.81 µM)	64 (≈ 186 µM)	8 (≈ 23.2 µM)	8 (≈ 23.2 µM)	2 (≈ 5.81 µM)
O=C1CS/C(=N\N=C\c2cccc3ccccc23)N1Cc1ccc([N+](=O)[O-])cc1	> 256	> 256	> 256	> 256	> 256	> 256	> 256	> 256	256 (≈ 633 µM)	64 (≈ 158 µM)	16 (≈ 39.6 µM)	8 (≈ 19.8 µM)	8 (≈ 19.8 µM)	8 (≈ 19.8 µM)
C/C(=N\N=C1/SCC(=O)N1Cc1cccc2ccccc12)c1ccccc1	> 256	> 256	> 256	> 256	> 256	> 256	> 256	> 256	2 (≈ 5.36 µM)	8 (≈ 21.4 µM)	2 (≈ 5.36 µM)	32 (≈ 85.7 µM)	32 (≈ 85.7 µM)	8 (≈ 21.4 µM)
C/C(=N\N=C1/SCC(=O)N1Cc1cccc2ccccc12)c1ccco1	> 256	> 256	> 256	> 256	> 256	> 256	> 256	> 256	32 (≈ 88 µM)	32 (≈ 88 µM)	128 (≈ 352 µM)	4 (≈ 11 µM)	4 (≈ 11 µM)	4 (≈ 11 µM)
C[C@@H]1[C@H](O)[C@@H](C)/C=C/C=C/C=C/C=C/C=C/C=C/C=C/[C@H](O[C@@H]2O[C@H](C)[C@@H](O)[C@H](N)[C@@H]2O)C[C@@H]2O[C@](O)(C[C@@H](O)C[C@@H](O)[C@H](O)CC[C@@H](O)C[C@@H](O)CC(=O)O[C@H]1C)C[C@H](O)[C@H]2C(=O)O [AMPHOTERICIN B]									4 (≈ 4.33 µM)	4 (≈ 4.33 µM)	2 (≈ 2.16 µM)	4 (≈ 4.33 µM)	2 (≈ 2.16 µM)	2 (≈ 2.16 µM)
CC(C)(O/N=C(\C(=O)N[C@@H]1C(=O)N2C(C(=O)[O-])=C(C[n+]3ccccc3)CS[C@H]12)c1csc(N)n1)C(=O)O [CEFTAZIDIME]	2 (≈ 3.66 µM)	4 (≈ 7.32 µM)	4 (≈ 7.32 µM)	4 (≈ 7.32 µM)	4 (≈ 7.32 µM)	8 (≈ 14.6 µM)	8 (≈ 14.6 µM)	8 (≈ 14.6 µM)						
Clc1ccccc1C(c1ccccc1)(c1ccccc1)n1ccnc1 [CLOTRIMAZOLE]									2 (≈ 5.8 µM)	2 (≈ 5.8 µM)	2 (≈ 5.8 µM)	2 (≈ 5.8 µM)	2 (≈ 5.8 µM)	2 (≈ 5.8 µM)
OC(Cn1cncn1)(Cn1cncn1)c1ccc(F)cc1F [FLUCONAZOLE]									2 (≈ 6.53 µM)	2 (≈ 6.53 µM)	2 (≈ 6.53 µM)	2 (≈ 6.53 µM)	2 (≈ 6.53 µM)	2 (≈ 6.53 µM)
CC(=O)N1CCN(c2ccc(OCC3COC(Cn4ccnc4)(c4ccc(Cl)cc4Cl)O3)cc2)CC1 (configuration not stated) [KETOCONAZOLE]									2 (≈ 3.76 µM)	2 (≈ 3.76 µM)	2 (≈ 3.76 µM)	4 (≈ 7.53 µM)	2 (≈ 3.76 µM)	4 (≈ 7.53 µM)
Clc1ccc(COC(Cn2ccnc2)c2ccc(Cl)cc2Cl)c(Cl)c1 (configuration not stated) [MICONAZOLE]									2 (≈ 4.81 µM)	4 (≈ 9.61 µM)	2 (≈ 4.81 µM)	4 (≈ 9.61 µM)	4 (≈ 9.61 µM)	2 (≈ 4.81 µM)
Clc1ccc(C(Cn2ccnc2)OCc2ccsc2Cl)c(Cl)c1 (configuration not stated) [TIOCONAZOLE]									8 (≈ 20.6 µM)	4 (≈ 10.3 µM)	8 (≈ 20.6 µM)	8 (≈ 20.6 µM)	8 (≈ 20.6 µM)	4 (≈ 10.3 µM)

— ChEMBL document CHEMBL3739379, “Anti-Candida activity and cytotoxicity of a large library of new N-substituted-1,3-thiazolidin-4-one derivatives” (Eur J Med Chem, 2016)
